Results: ChEMBL document CHEMBL3046033, “Design, synthesis, crystal structure analysis, and insecticidal evaluation of phenylazoneonicotinoids” (2011)

Tests used:
Type in all cases: functional
Aphis craccivora [1] = assay: Insecticidal activity against Aphis craccivora (cowpea aphid) assessed as mortality at 250 mg/L after 24 hr by leaf-dip method
Outline: (§1)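 Test solutions were made by dissolving compounds in N,N-dimethylformamide and diluting with water containing Triton X-100 (0.1 mg/L), giving a series of 500.0, 250.0 and 125.0 mg/L plus other concentrations for the cowpea aphid (Aphis craccivora) bioassay.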

Aphis craccivora [2] = assay: Insecticidal activity against Aphis craccivora (cowpea aphid) assessed as mortality at 125 mg/L after 24 hr by leaf-dip method; outline: as §1
Aphis craccivora [3] = assay: Insecticidal activity against Aphis craccivora (cowpea aphid) assessed as mortality at 500 mg/L after 24 hr by leaf-dip method; outline: as §1
Aphis craccivora [4] = assay: Insecticidal activity against Aphis craccivora (cowpea aphid) assessed as mortality after 24 hr by leaf-dip method; outline: as §1

| Compound | mortality at 250 µg/mL (Aphis craccivora [1]) | mortality at 125 µg/mL (Aphis craccivora [2]) | mortality at 500 µg/mL (Aphis craccivora [3]) | LC50 (Aphis craccivora [4]) |
| --- | --- | --- | --- | --- |
| COc1ccccc1/N=N/C(=C1/NCCN1Cc1ccc(Cl)nc1)[N+](=O)[O-] | 76% | 35.5% | 91% | – |
| COc1cccc(OC)c1/N=N/C(=C1/NCCN1Cc1ccc(Cl)nc1)[N+](=O)[O-] | 100% | 100% | 100% | 9.9 µM |
| O=[N+]([O-])C(/N=N/c1ccc([N+](=O)[O-])cc1)=C1\NCCN1Cc1cnc(Cl)s1 | – | – | 12.1% | – |
| O=[N+]([O-])C(/N=N/c1c(Cl)cccc1Cl)=C1\NCCN1Cc1cnc(Cl)s1 | – | – | 18.2% | – |
| Cc1cccc(/N=N/C(=C2/NCCN2Cc2cnc(Cl)s2)[N+](=O)[O-])c1C | – | – | 61.7% | – |
| Cc1cccc(C)c1/N=N/C(=C1/NCCN1Cc1cnc(Cl)s1)[N+](=O)[O-] | 100% | 100% | 100% | 3.5 µM |
| Cc1cc(C)c(/N=N/C(=C2/NCCN2Cc2cnc(Cl)s2)[N+](=O)[O-])c(C)c1 | 100% | 100% | 100% | – |
| CCc1cccc(CC)c1/N=N/C(=C1/NCCN1Cc1cnc(Cl)s1)[N+](=O)[O-] | 100% | 100% | 100% | 11.8 µM |
| COc1ccc(/N=N/C(=C2/NCCN2Cc2cnc(Cl)s2)[N+](=O)[O-])cc1 | – | – | 11.8% | – |
| COc1cccc(OC)c1/N=N/C(=C1/NCCN1Cc1cnc(Cl)s1)[N+](=O)[O-] | 100% | 100% | 100% | 14.6 µM |
| O=[N+]([O-])C(/N=N/c1ccccc1)=C1\NCCN1Cc1ccc(Cl)nc1 | – | – | 31.2% | – |
| O=[N+]([O-])C(/N=N/c1ccc(F)cc1)=C1\NCCN1Cc1ccc(Cl)nc1 | 100% | 100% | 100% | 37.2 µM |
| O=[N+]([O-])C(/N=N/c1ccccc1F)=C1\NCCN1Cc1ccc(Cl)nc1 | – | – | 13% | – |
| O=[N+]([O-])C(/N=N/c1ccc(F)cc1F)=C1\NCCN1Cc1ccc(Cl)nc1 | – | – | 12.2% | – |
| O=[N+]([O-])C(/N=N/c1cccc(F)c1F)=C1\NCCN1Cc1ccc(Cl)nc1 | – | – | 25.1% | – |
| O=[N+]([O-])C(/N=N/c1ccc(F)c(Cl)c1)=C1\NCCN1Cc1ccc(Cl)nc1 | – | – | 8.6% | – |
| O=[N+]([O-])C(/N=N/c1ccccc1Cl)=C1\NCCN1Cc1ccc(Cl)nc1 | – | – | 7.1% | – |

| Compound | mortality at 250 µg/mL (Aphis craccivora [1]) | mortality at 125 µg/mL (Aphis craccivora [2]) | mortality at 500 µg/mL (Aphis craccivora [3]) | LC50 (Aphis craccivora [4]) |
| --- | --- | --- | --- | --- |
| O=[N+]([O-])C(/N=N/c1c(Cl)cccc1Cl)=C1\NCCN1Cc1ccc(Cl)nc1 | – | – | 6.5% | – |
| O=[N+]([O-])C(/N=N/c1ccc(Br)cc1)=C1\NCCN1Cc1ccc(Cl)nc1 | – | – | 58.3% | – |
| O=[N+]([O-])C(/N=N/c1ccccc1I)=C1\NCCN1Cc1ccc(Cl)nc1 | – | – | 0% | – |
| O=[N+]([O-])C(/N=N/c1ccc([N+](=O)[O-])cc1)=C1\NCCN1Cc1ccc(Cl)nc1 | – | – | 4.7% | – |
| O=[N+]([O-])C(/N=N/c1ccccc1[N+](=O)[O-])=C1\NCCN1Cc1ccc(Cl)nc1 | – | – | 8.2% | – |
| Cc1ccccc1/N=N/C(=C1/NCCN1Cc1ccc(Cl)nc1)[N+](=O)[O-] | – | – | 52.5% | – |
| Cc1ccc(/N=N/C(=C2/NCCN2Cc2ccc(Cl)nc2)[N+](=O)[O-])cc1 | – | – | 56.6% | – |
| Cc1ccc(/N=N/C(=C2/NCCN2Cc2ccc(Cl)nc2)[N+](=O)[O-])cc1C | – | – | 19.7% | – |
| Cc1cccc(/N=N/C(=C2/NCCN2Cc2ccc(Cl)nc2)[N+](=O)[O-])c1C | – | – | 73.3% | – |
| Cc1cccc(C)c1/N=N/C(=C1/NCCN1Cc1ccc(Cl)nc1)[N+](=O)[O-] | 100% | 100% | 100% | 4.26 µM |
| Cc1cc(C)c(/N=N/C(=C2/NCCN2Cc2ccc(Cl)nc2)[N+](=O)[O-])c(C)c1 | 100% | 100% | 100% | 4.99 µM |
| Cc1cc(C(F)(C(F)(F)F)C(F)(F)F)cc(C)c1/N=N/C(=C1/NCCN1Cc1ccc(Cl)nc1)[N+](=O)[O-] | – | – | 12.2% | – |
| CCc1cccc(C)c1/N=N/C(=C1/NCCN1Cc1ccc(Cl)nc1)[N+](=O)[O-] | 100% | 100% | 100% | 3.74 µM |
| CCc1cccc(CC)c1/N=N/C(=C1/NCCN1Cc1ccc(Cl)nc1)[N+](=O)[O-] | 100% | 100% | 100% | 2.8 µM |
| CC(C)c1cccc(C(C)C)c1/N=N/C(=C1/NCCN1Cc1ccc(Cl)nc1)[N+](=O)[O-] | 100% | 100% | 100% | 13.8 µM |
| COc1ccc(/N=N/C(=C2/NCCN2Cc2ccc(Cl)nc2)[N+](=O)[O-])cc1 | – | – | 47.5% | – |
| O=[N+]([O-])/N=C1\NCCN1Cc1ccc(Cl)nc1 [IMIDACLOPRID] | 100% | 100% | 100% | 35 µM |
